The values that follow come from PubChem BioAssay AID504823 (Southern Research Specialized Biocontainment Screening …, 2011).

The structures appear in SMILES notation. Bounds are passed on as bounds.

The assay deals with HEp-2 RSV Long CPE inhibition, luminescence viability. As to the kind of experiment: RSV-infected HEp-2 viability protection – cell-based, RSV Long, synthesized compounds, set 9, dose response (AID 504823). In short, it runs like this:
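Material – RSV Long-infected HEp-2 cells · Probe or stimulus – RSV Long, MOI 0.45 · Compound dosing – 0.5% DMSO final · Times – 6 days, 37 °C · Measured by – luminescent CPE readout · Evaluation – % CPE inhibition scaled to cell-only and virus-only wells, IC50 by 4-parameter fit · Benchmarks – cell-only and virus control wells · Repeats – triplicate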

What is called IC50 is the concentration at which inhibition is half-maximal. Take `COCCCNC(=O)c1ccc(Cn2c(=O)c3ccccc3n(Cc3ccc([N+](=O)[O-])cc3)c2=O)cc1`: the concentration for half-maximal inhibition (IC50) was < 1.2 µM.

`COCCCNC(=O)c1ccc(Cn2c(=O)c3ccccc3n(Cc3ccc4nonc4c3)c2=O)cc1`: the IC50 was 5.6 µM. With `Cc1ccc(C)c(NC(=O)[C@@H]2CCCN2S(=O)(=O)c2cccc3cccnc23)c1` the figure was 3.2 µM. Next, `COCCCNC(=O)c1ccc(Cn2c(=O)c3ccccc3n(Cc3ccc(OC)cc3)c2=O)cc1`: 2.4 µM; `COCCCNC(=O)c1ccc(Cn2c(=O)c3ccccc3n(Cc3ccc(Cl)cc3)c2=O)cc1`: < 1.2 µM.

For the compound `COc1ccccc1CNC(=O)C1CCN(S(=O)(=O)c2cccc3nonc23)CC1`, the IC50 is 2.9 µM.

For the compound `COCCCNC(=O)c1ccc(Cn2c(=O)c3ccccc3n(Cc3ccc(C)c(C(F)(F)F)c3)c2=O)cc1`, the IC50 was < 1.2 µM. Next, `COCCCNC(=O)c1ccc(Cn2c(=O)c3ccccc3n(Cc3ccc(C(F)(F)F)cc3)c2=O)cc1`: < 1.2 µM. With `COCCCNC(=O)c1ccc(Cn2c(=O)c3ccccc3n(Cc3ccc(Br)cc3)c2=O)cc1` the figure was < 1.2 µM.
